Laboratory results: ChEMBL document CHEMBL1773023, “Potent and selective phosphopeptide mimetic prodrugs targeted to the Src homology 2 (SH2) domain of signal transducer and activator of transcription 3” (J Med Chem, 2011)
One block for each compound: values may come before it. Activity calls are given as the source filed them. The calls are words filed in the database; no cut-off is given here.

What was measured:
NCI-H520 = test: Cytotoxicity against human NCI-H520 cells assessed as cell growth inhibition at 5 to 10 uM after 72 hrs by MTT assay; assay type: functional
Method in brief: (§1)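 Cell lines with constitutive Stat3 phosphorylation (melanoma, NSCLC) exposed to prodrug at 5–10 μM. Percent growth inhibition recorded.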

[1] = molecular target: Focal adhesion kinase 1 (Homo sapiens) (UniProt Q05397); test: Inhibition of constitutive FAK phosphorylation at Tyr861 in human MDA-MB-468 cells at 5 uM measured after 2 hrs by Western blotting
Sequence of Focal adhesion kinase 1 (Homo sapiens) (Q05397 2-1052 limits assumed): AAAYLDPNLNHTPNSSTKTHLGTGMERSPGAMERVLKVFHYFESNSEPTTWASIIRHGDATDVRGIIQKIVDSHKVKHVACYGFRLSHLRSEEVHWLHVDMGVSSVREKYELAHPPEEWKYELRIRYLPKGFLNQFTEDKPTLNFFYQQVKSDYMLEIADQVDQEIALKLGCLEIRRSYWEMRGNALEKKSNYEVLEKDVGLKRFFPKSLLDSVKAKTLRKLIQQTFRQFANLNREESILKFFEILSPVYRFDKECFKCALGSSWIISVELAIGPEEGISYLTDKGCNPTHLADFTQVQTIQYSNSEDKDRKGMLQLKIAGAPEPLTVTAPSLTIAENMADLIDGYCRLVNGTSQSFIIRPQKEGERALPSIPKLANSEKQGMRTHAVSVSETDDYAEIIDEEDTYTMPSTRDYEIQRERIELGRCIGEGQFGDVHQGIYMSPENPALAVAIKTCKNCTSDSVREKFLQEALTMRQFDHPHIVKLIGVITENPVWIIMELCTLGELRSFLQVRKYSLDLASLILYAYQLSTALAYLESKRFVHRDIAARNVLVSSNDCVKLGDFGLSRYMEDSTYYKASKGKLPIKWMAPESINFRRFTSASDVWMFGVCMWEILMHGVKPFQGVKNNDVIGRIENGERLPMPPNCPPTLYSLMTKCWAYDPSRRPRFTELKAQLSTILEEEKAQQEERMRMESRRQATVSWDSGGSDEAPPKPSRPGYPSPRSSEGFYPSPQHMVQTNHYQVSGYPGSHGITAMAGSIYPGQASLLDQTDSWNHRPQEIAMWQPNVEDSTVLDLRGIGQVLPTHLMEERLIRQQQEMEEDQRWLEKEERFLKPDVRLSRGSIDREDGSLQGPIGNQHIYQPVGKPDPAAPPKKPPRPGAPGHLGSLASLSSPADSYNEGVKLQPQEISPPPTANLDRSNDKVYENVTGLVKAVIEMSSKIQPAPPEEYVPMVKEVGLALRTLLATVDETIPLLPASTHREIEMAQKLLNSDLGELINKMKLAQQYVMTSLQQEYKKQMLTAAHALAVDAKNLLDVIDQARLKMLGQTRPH

[2] = molecular target: T1, Signal transducer and activator of transcription 3 (Homo sapiens, UniProt P40763); test: Inhibition of EGF-induced SH2 domain of Stat3 phosphorylation at Tyr705 in human MDA-MB-468 cells at 5 uM treated 1.5 hrs before EGF challenge measured after 30 mins by Western blotting; assay type: cell-based
T1 sequence (P40763 whole entry, the tested form may be a part): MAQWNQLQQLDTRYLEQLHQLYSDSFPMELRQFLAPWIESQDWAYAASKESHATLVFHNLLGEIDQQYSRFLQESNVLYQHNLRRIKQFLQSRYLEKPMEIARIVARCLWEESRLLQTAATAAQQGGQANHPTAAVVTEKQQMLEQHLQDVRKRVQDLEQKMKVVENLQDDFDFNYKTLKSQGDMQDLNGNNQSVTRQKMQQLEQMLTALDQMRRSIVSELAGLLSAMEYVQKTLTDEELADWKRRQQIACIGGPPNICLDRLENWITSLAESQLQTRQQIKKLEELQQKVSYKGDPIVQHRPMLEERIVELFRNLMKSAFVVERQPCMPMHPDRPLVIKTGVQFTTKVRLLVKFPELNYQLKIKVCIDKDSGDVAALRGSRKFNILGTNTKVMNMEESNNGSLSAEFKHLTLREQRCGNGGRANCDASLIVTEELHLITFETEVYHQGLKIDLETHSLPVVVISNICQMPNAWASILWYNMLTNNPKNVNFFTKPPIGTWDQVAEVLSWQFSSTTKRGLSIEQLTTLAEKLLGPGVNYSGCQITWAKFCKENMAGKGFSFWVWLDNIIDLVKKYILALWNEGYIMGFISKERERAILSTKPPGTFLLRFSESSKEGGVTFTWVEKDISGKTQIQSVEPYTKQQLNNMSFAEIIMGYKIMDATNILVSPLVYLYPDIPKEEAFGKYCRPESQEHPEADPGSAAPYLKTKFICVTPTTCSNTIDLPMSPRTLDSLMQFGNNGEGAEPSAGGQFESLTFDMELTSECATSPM
Method in brief: (§2)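 MDA-MB-468 cells pretreated 1.5 h with prodrug (5 μM), then EGF 100 ng/mL for 30 min; lysates split onto three PVDF blots probed for phospho/total Stat3, pSer473/total Akt, and phospho/total Stat5.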

[3] = Cytotoxicity against human NCI-H528 cells assessed as cell growth inhibition at 5 to 10 uM after 72 hrs by MTT assay; assay type: functional; method in brief: as §1
[4] = molecular target: T1, Signal transducer and activator of transcription 3; test: Inhibition of SH2 domain of Stat3 constitutive phosphorylation at Tyr705 in human MDA-MB-468 cells at 0.5 uM after 2 hrs by Western blotting; assay type: cell-based
Method in brief: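 MDA-MB-468 cells (4×10^5/well, DMEM 10% FCS, overnight) given prodrug from freshly made 10 mM DMSO stock for 2 h. Lysates in Hepes pH 7.4 Triton buffer with phosphatase/protease inhibitors; 12 μg protein on 8% SDS-PAGE, PVDF, probed for pStat3 Y705 by ECL, then stripped and reprobed for total Stat3.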

[5] = molecular target: T1, Signal transducer and activator of transcription 3; test: Inhibition of SH2 domain of Stat3 constitutive phosphorylation at Tyr705 in human MDA-MB-468 cells at 5 uM after 30 mins by Western blotting; assay type: cell-based
Method in brief: (§3)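 MDA-MB-468 cells given a single 5 μM prodrug dose and harvested at set times; pTyr705 and total Stat3 by Western blot of 12 μg lysate protein on 8% SDS-PAGE.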

A-375 = test: Cytotoxicity against human A375 cells assessed as cell growth inhibition at 5 to 10 uM after 72 hrs by MTT assay; assay type: functional; method in brief: as §1
[6] = Cytotoxicity against human H1299 cells assessed as cell growth inhibition at 5 to 10 uM after 72 hrs by MTT assay; assay type: functional, NCI-H1299; method in brief: as §1
[7] = molecular target: T2, Signal transducer and activator of transcription 5A (Homo sapiens) (UniProt P42229); test: Inhibition of EGF-induced SH2 domain of Stat5 phosphorylation at Tyr694 in human MDA-MB-468 cells at 5 uM treated 1.5 hrs before EGF challenge measured after 30 mins by Western blotting; assay type: cell-based; method in brief: as §2
T2 sequence (whole entry): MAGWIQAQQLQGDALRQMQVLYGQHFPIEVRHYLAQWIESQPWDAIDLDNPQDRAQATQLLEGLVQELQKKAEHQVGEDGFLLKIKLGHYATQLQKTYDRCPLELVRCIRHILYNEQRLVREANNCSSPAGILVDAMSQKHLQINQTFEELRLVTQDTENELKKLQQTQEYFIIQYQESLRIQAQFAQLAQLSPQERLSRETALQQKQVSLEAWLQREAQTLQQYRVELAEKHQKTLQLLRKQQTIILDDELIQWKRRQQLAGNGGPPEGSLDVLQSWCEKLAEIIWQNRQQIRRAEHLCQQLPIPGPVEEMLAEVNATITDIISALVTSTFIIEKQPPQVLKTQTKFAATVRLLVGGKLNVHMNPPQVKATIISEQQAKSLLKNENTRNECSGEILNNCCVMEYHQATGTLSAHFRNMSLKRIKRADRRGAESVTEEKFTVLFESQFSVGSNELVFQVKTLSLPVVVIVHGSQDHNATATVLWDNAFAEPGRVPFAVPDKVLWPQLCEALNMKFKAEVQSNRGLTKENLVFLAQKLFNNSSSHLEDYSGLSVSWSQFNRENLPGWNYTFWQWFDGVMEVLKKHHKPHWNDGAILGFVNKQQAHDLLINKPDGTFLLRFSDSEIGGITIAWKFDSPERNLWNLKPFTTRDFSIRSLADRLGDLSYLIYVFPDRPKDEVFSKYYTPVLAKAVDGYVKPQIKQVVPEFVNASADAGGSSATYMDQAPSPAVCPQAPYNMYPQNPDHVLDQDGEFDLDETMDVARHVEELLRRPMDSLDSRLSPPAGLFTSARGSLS

[8] = molecular target: T3, Signal transducer and activator of transcription 1-alpha/beta (Homo sapiens) (UniProt P42224); test: Inhibition of IFN-gamma-induced Stat1 phosphorylation at Tyr701 in human MDA-MB-468 cells at 5 uM treated 1.5 hrs before IFN-gamma challenge measured after 30 mins by Western blotting; assay type: cell-based
T3 sequence (whole entry): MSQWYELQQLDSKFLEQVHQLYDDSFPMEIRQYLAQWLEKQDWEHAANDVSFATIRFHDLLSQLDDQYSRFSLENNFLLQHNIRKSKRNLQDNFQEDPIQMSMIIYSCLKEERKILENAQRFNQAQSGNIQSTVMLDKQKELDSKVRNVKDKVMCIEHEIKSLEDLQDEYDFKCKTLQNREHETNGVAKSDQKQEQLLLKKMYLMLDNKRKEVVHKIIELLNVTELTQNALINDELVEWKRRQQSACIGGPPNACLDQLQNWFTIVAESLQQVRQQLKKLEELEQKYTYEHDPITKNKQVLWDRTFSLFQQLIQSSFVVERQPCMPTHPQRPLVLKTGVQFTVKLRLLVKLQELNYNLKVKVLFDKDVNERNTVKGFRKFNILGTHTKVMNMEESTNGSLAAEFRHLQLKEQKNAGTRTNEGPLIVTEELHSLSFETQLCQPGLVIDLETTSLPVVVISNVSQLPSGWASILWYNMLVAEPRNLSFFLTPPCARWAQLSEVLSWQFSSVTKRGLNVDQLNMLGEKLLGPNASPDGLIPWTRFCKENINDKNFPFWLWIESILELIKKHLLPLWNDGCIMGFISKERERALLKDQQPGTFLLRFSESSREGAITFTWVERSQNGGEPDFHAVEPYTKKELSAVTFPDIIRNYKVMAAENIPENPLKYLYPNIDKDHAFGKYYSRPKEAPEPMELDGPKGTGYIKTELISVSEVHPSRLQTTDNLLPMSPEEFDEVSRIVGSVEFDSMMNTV
Method in brief: (§4)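 MDA-MB-468 cells exposed to rising prodrug concentrations for 1.5 h, then interferon γ 25 ng/mL for 30 min; Western blot for pTyr701 and total Stat1.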

[9] = Cytotoxicity against human NCI-H1819 cells assessed as cell growth inhibition at 5 to 10 uM after 72 hrs by MTT assay; assay type: functional; method in brief: as §1
[10] = molecular target: T1, Signal transducer and activator of transcription 3; test: Inhibition of SH2 domain of Stat3 constitutive phosphorylation at Tyr705 in human MDA-MB-468 cells at 5 uM after 16 hrs by Western blotting; assay type: cell-based; method in brief: as §3
MeWo = test: Cytotoxicity against human MeWo cells assessed as cell growth inhibition at 5 to 10 uM after 72 hrs by MTT assay; assay type: functional; method in brief: as §1
[11] = molecular target: RAC-alpha serine/threonine-protein kinase (Homo sapiens) (UniProt P31749); test: Inhibition of EGF-induced Akt phosphorylation at Ser473 in human MDA-MB-468 cells at 5 uM treated 1.5 hrs before EGF challenge measured after 30 mins by Western blotting; assay type: cell-based; method in brief: as §2
Sequence of RAC-alpha serine/threonine-protein kinase (Homo sapiens) (P31749 whole entry, the tested form may be a part): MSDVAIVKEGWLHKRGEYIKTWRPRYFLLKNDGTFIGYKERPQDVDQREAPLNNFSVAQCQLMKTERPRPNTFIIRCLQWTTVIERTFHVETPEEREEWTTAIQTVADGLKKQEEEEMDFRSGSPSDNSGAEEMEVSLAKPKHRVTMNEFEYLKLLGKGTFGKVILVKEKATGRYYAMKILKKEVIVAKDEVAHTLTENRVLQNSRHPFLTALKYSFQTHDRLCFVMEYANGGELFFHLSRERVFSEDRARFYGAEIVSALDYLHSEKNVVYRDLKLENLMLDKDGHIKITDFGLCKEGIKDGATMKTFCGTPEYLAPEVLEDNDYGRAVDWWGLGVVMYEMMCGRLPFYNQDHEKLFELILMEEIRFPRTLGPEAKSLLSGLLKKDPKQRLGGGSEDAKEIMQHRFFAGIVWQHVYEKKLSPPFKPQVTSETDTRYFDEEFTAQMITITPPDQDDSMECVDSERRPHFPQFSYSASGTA

[12] = molecular target: T1, Signal transducer and activator of transcription 3; test: Inhibition of SH2 domain of Stat3 constitutive phosphorylation at Tyr705 in human MDA-MB-468 cells at 5 uM after 4 hrs by Western blotting; assay type: cell-based; method in brief: as §3
MDA-MB-468 = test: Selectivity ratio of inhibition of IFNgamma-induced Stat1 phosphorylation at Tyr701 to inhibition of EGF-induced SH2 domain of Stat3 phosphorylation at Tyr705 in human MDA-MB-468 cells; assay type: cell-based
[13] = molecular target: T1, Signal transducer and activator of transcription 3; test: Inhibition of SH2 domain of Stat3 constitutive phosphorylation at Tyr705 in human MDA-MB-468 cells at 5 uM after 8 hrs by Western blotting; assay type: cell-based; method in brief: as §3
[14] = molecular target: T3, Signal transducer and activator of transcription 1-alpha/beta (Homo sapiens); test: Inhibition of IFN-gamma-induced Stat1 phosphorylation at Tyr701 in human MDA-MB-468 cells treated 1.5 hrs before IFN-gamma challenge measured after 30 mins by Western blotting; assay type: cell-based; method in brief: as §4
A549 = test: Cytotoxicity against human A549 cells assessed as cell growth inhibition at 5 to 10 uM after 72 hrs by MTT assay; assay type: functional; method in brief: as §1
[15] = molecular target: T1, Signal transducer and activator of transcription 3; test: Binding affinity to SH2 domain of Stat3 by fluorescence polarization assay
Method in brief: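 Recombinant Stat3, expressed and purified, tested against phosphopeptides and peptidomimetics in a fluorescence polarization competition assay. Affinity is reported as an inhibition constant (K_I).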

inhibition [1]: inactive | inhibition [2]: Active | inhibition [4]: Active | inhibition [5]: Active | inhibition [7]: inactive | inhibition [8]: Active | inhibition [10]: inactive | inhibition [11]: inactive | inhibition [12]: Active | inhibition [13]: Active | inhibition [14]: Dose-dependent effect
Structure (SMILES): CCCC[C@H](NC(=O)/C=C(\C)c1ccc(C(F)(F)P(=O)(OCOC(=O)C(C)(C)C)OCOC(=O)C(C)(C)C)cc1)C(=O)N1C[C@H]2C[C@H]2[C@H]1C(=O)N[C@@H](CCC(N)=O)C(C)OCc1ccccc1 (stereo partly drawn)
growth inhibition (GI) (NCI-H520): <20% | growth inhibition (GI) [3]: <20% | growth inhibition (GI) (A-375): <20% | growth inhibition (GI) [6]: <20% | growth inhibition (GI) [9]: <20% | growth inhibition (GI) (MeWo): <20% | Ratio (MDA-MB-468): 10 | growth inhibition (GI) (A549): <20%

Structure (SMILES): C/C(=C\C(=O)N[C@@H](CC(C)C)C(=O)N1CCC[C@H]1C(=O)N[C@H](C)CCC(N)=O)c1ccc(OP(=O)(O)O)cc1
Ki [15]: 0.144 µM

Structure (SMILES): CCCC[C@H](NC(=O)/C=C/c1ccc(OP(=O)(O)O)cc1)C(=O)N1C[C@H]2C[C@H]2[C@H]1C(=O)N[C@@H](CCC(N)=O)C(=O)NCc1ccccc1
Ki [15]: 0.048 µM

Structure (SMILES): CCCC[C@H](NC(=O)/C=C(\C)c1ccc(OP(=O)(O)O)cc1)C(=O)N1C[C@H]2C[C@H]2[C@H]1C(=O)N[C@H](C)CCC(N)=O
Ki [15]: 0.066 µM

Structure (SMILES): CCCC[C@H](NC(=O)/C=C(\C)c1ccc(OP(=O)(O)O)cc1)C(=O)N1C[C@H]2C[C@H]2[C@H]1C(=O)NCCNC(N)=O
Ki [15]: 0.046 µM

Structure (SMILES): C/C(=C\C(=O)N[C@@H](CC(C)C)C(=O)N1CCC[C@H]1C(=O)NCCOC(N)=O)c1ccc(OP(=O)(O)O)cc1
Ki [15]: 0.203 µM

Structure (SMILES): C/C(=C\C(=O)N[C@H]1CCc2cccc3c2N(C1=O)[C@H](C(=O)NCCNC(N)=O)C3)c1ccc(OP(=O)(O)O)cc1
Ki [15]: 0.386 µM

Structure (SMILES): C/C(=C\C(=O)N[C@H]1CCc2cccc3c2N(C1=O)[C@H](C(=O)N[C@@H](CCC(N)=O)C(=O)NCc1ccccc1)C3)c1ccc(OP(=O)(O)O)cc1
Ki [15]: 0.057 µM

Structure (SMILES): C/C(=C\C(=O)N[C@@H](CC(C)C)C(=O)N1CCC[C@H]1C(=O)NCCNC(N)=O)c1ccc(OP(=O)(O)O)cc1
Ki [15]: 0.094 µM

Structure (SMILES): C/C(=C\C(=O)N[C@H]1CCc2cccc3c2N(C1=O)[C@H](C(=O)N[C@H](C)CCC(N)=O)C3)c1ccc(OP(=O)(O)O)cc1
Ki [15]: 0.105 µM
